The data set can be described thus: Toxicity liver stage against HepG2, at 10uM. The format is cell-based. More on the design: test concentration 10 uM, cell line HepG2-A16-CD81EGFP. The note with it: human, HepG2-A16-CD81EGFP cells; read-out: INHIBITION
A digest of the protocol:
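Uninfected HepG2-A16-CD81EGFP cells, 3 × 10^3 per well, 1536-well, plated on prespotted compound at 10 μM final, parasite-free screening media added to match infected plates; puromycin 10 μM positive, DMSO 0.5% negative; run in parallel with 48 h PbLuc assay at 37 °C, 5% CO2; viability by CellTiter-Glo luminescence, normalized to controls.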

With `CN(C)C(=O)C1(C)CN(Cc2cn(C)c3ccccc23)CCO1` (configuration not stated), the cytotoxicity at 10 µM is 1.78%.
Regarding `COc1ccc2[nH]c(=O)c(CN(C)CCN3CCCC3)cc2c1`, the cytotoxicity at 10 µM is 1.97%.
As to `Cc1nccn1-c1cc(CNC(=O)c2ccccn2)ccn1`, the cytotoxicity at 10 µM was -11.5%.
On to `CCC(=O)N(CC)CCc1nccs1`, for which the cytotoxicity at 10 µM was 9.66%.
As to `Cc1n[nH]c(C2CN(C(=O)c3scnc3C)CCO2)n1` (configuration not stated), the cytotoxicity at 10 µM is 10.6%.
Regarding `Cc1nc2n(n1)CC(NCc1nc(-c3cccnc3)no1)CC2` (configuration not stated), the cytotoxicity at 10 µM is -3.44%.
For `COc1cc(CCC(=O)N2CCC(c3cc4ncc(C)nc4[nH]3)C2)on1` (configuration not stated), the cytotoxicity at 10 µM was 1.92%.
On to `c1ccc(-c2nnn3c2COC(CNCC2CC2)C3)cc1` (configuration not stated), for which the cytotoxicity at 10 µM is -77.8%.
For `Cc1oc(-c2ccco2)nc1CN1CCCC(Cn2cncn2)C1` (configuration not stated), the cytotoxicity at 10 µM is -23.5%.
`CCCc1nc(NCC(=O)N2CCOCC2)c2c(n1)c(C)nn2CC`: the cytotoxicity at 10 µM was found to be 12.2%.
The same measure for `COC1CCCN(Cc2cc(O)c3cc(C)cc(C)c3n2)C1` (configuration not stated): 3.54%; for `CCSCCC(C)N(C)C(=O)c1cc(C)on1` (configuration not stated): -7.32%.
Consider `O=C(c1ncoc1C1CC1)N1CCCN(CCCc2ccccc2)CC1`, for which the cytotoxicity at 10 µM was -2.78%.
As to `Nc1cc(N2CCCC2c2cnccn2)ncn1` (configuration not stated), the cytotoxicity at 10 µM was 0.153%.
Turning to `Cn1cc(C2CCCN2C(=O)COC2CCCCC2)cn1` (configuration not stated), the cytotoxicity at 10 µM is -8.79%.
Take `O=C1CO[C@H]2CN(Cc3cccc(F)c3F)C[C@@H]2N1C1CCOCC1`: the cytotoxicity at 10 µM is -12.3%.
The value for `NC(=O)c1cnc(NC(=O)CCc2ccco2)c(Cl)c1` was 3.42%; that for `O=S(=O)(c1cn[nH]c1)N1CCC(O)(CN2CCC(F)(F)CC2)C1` (configuration not stated) was 5.92%; that for `CC1=C[C@@H](CN2CCOCC2)[C@H](C(C)C)C[C@H]1Cc1nnc(C)o1` was -5.07%.
Turning to `CCC(=O)Nc1ccc2c(c1)C1(CCOCC1)CN2CCF`, the cytotoxicity at 10 µM was -87.4%.
The same measure for `CC(CCc1ccc(F)c(F)c1)NS(=O)(=O)Cc1ccon1` (configuration not stated): -7.97%; for `Cc1nc(C2CCCN(C(=O)COCc3ccccc3Cl)C2)no1` (configuration not stated): 5.8%.
Consider `CCC(=O)N1C[C@@H](C(=O)NC)[C@H](c2ccnc(N3CCCC3)n2)C1`, for which the cytotoxicity at 10 µM is -1.21%.
With `O=C(Nc1ccccc1)c1ccc2c(c1)C1(CCCCC1)CN2`, the cytotoxicity at 10 µM is -31.5%.
The same measure for `CN1CCCN(S(=O)(=O)c2cnn(C)c2)c2cc(Cl)ccc21`: 7.41%.
For `O=C(NCCNc1ncccn1)c1ccc(Cl)s1`, the cytotoxicity at 10 µM came out at 4.6%.
With `Cn1ncc2c(N[C@@H]3C[C@H]4CC[C@@H]3C4)nc(-c3ccncc3)nc21`, the cytotoxicity at 10 µM came out at 5.89%.
The value for `N#Cc1cccc(N2CC3(CCN(C(=O)c4ccncc4)C3)CC2=O)c1` (configuration not stated) was -1.75%; that for `CC(C(=O)Nc1ccccn1)n1ccc(C(F)(F)F)n1` (configuration not stated) was 2.74%; that for `CN(Cc1cn(CC2CCNCC2)nn1)CC1CCCCO1` (configuration not stated) was -1.9%.
As to `Cc1ccc(C(=O)NC(CN2CCCC2=O)c2ccccc2)cn1` (configuration not stated), the cytotoxicity at 10 µM was -4.6%.
Turning to `CC(=O)N1CCC2(C1)c1ccccc1S(=O)(=O)N2Cc1ccccc1` (configuration not stated), the cytotoxicity at 10 µM was -127%.
With `CCn1cnc(NC(=O)NCC2CCS(=O)(=O)CC2)n1`, the cytotoxicity at 10 µM was 5.08%.
The value for `CC(C)N(CC(N)=O)Cc1cccc(Br)c1` was -6.93%; that for `O=c1cc(Cn2cncn2)nc2n1CCCN(CC1CCOCC1)C2` was 7.77%; that for `O=C(CCc1nccs1)N1CCN(c2ccccn2)CC1` was -19.7%.
In the case of `CCCC1CCCN(C(=O)Nc2ccnc(C(=O)N(C)C)c2)CC1` (configuration not stated), the cytotoxicity at 10 µM amounted to 9.58%.
Regarding `CNc1cc(C)nc(N2C[C@H](C3CC3)[C@@H](N)C2)n1`, the cytotoxicity at 10 µM was -4.7%.
As to `Cc1nnc(NC(=O)NCc2ccc(N3CCOCC3)nc2)s1`, the cytotoxicity at 10 µM is -6.21%.
For the molecule `N#CC1CCN(C(=O)NCCc2ccc(Cl)s2)CC1`, the cytotoxicity at 10 µM is -16.1%.
Take `Cc1cc(C)n(CCN2CCN(C(=O)c3ccc(Br)o3)CC2)n1`: the cytotoxicity at 10 µM is -8.46%.
With `CCn1nc(C)c2nc(C(C)C)nc(NCC(C)O)c21` (configuration not stated), the cytotoxicity at 10 µM stood at 8.02%.
For the molecule `Cc1ccc(S(=O)(=O)N2CCN(C)C3(CCC(=O)N(C)CC3)C2)s1` (configuration not stated), the cytotoxicity at 10 µM is 8.63%.
Turning to `Cc1ccsc1S(=O)(=O)N1CCc2c(c(C(=O)O)nn2CC2CC2)C1`, the cytotoxicity at 10 µM is -0.714%.
As to `CC(C)c1nnsc1CNC(=O)C1CCN(C(=O)C2CCCC2)CC1`, the cytotoxicity at 10 µM stood at 1.05%.
As to `CNC(=O)[C@@H]1[C@H]2CN(Cc3ccccn3)CCN2C[C@H]1c1ccccc1`, the cytotoxicity at 10 µM was found to be 3.38%.
In the case of `CC(C1CC1)N(CC(=O)NC(=O)NC1CC1)C1CC1` (configuration not stated), the cytotoxicity at 10 µM came to 4.84%.
Consider `Cc1ccccc1OCCCC(=O)N(C)CCC#N`, for which the cytotoxicity at 10 µM is 2.33%.
The same measure for `Cc1nnc2ccc(C(=O)N3CCSC(C)(C)C3)cn12`: -3.54%.
With `CCN(CC)S(=O)(=O)c1ccc(CNc2cc(C)nc(C)n2)cc1`, the cytotoxicity at 10 µM is -5.83%.
As to `N#Cc1ccccc1C(=O)N1C[C@H](CO)C[C@H](CN2CCCC2)C1`, the cytotoxicity at 10 µM was -17%.
Consider `Cc1ccc(N2CCN(C(=O)CCC(F)(F)F)C(C)C2)cc1` (configuration not stated), for which the cytotoxicity at 10 µM was -143%.
As for `CCC(O)CN(CC(=O)NC(=O)NC1CC1)c1ccccc1` (configuration not stated), the cytotoxicity at 10 µM is -2.48%.
Consider `Cn1ccnc1Sc1ccc(S(N)(=O)=O)cn1`, for which the cytotoxicity at 10 µM is -1.6%.
For `O=C(NC1CCCN(CCCc2ccccc2)C1)c1ccncc1` (configuration not stated), the cytotoxicity at 10 µM amounted to 0.524%.
The same measure for `Cc1ccc(OCC(=O)N2C[C@@H]3CN(C)CCO[C@@H]3C2)cc1`: -0.204%; for `Cc1c(CCC(=O)Nc2ccc(Br)cn2)cnn1C`: -6.14%.
Consider `CN(Cc1nc(C(F)(F)F)cs1)C(=O)CCc1ccccn1`, for which the cytotoxicity at 10 µM worked out at 23.5%.
For `CNC(=O)COC(=O)c1ccoc1CN1c2ccccc2CC1C` (configuration not stated), the cytotoxicity at 10 µM worked out at 0.165%.
Regarding `Cc1ccc(CN2CCN(C3CCC3)CC2CCO)o1` (configuration not stated), the cytotoxicity at 10 µM was -2.46%.
On to `CCN(CC)S(=O)(=O)c1csc(C(=O)N2CCC(C(N)=O)CC2)c1`, for which the cytotoxicity at 10 µM was -43.9%.
For the molecule `CN(Cc1cn2c(n1)CN(Cc1ccsc1)CC2)Cc1ccco1`, the cytotoxicity at 10 µM is -78.5%.
With `CCc1cc(NCc2ccc(-n3cncn3)c(C)c2)n(C)n1`, the cytotoxicity at 10 µM was -52.6%.
For the molecule `Cc1n[nH]c(C)c1CC(=O)NCCc1ccccc1`, the cytotoxicity at 10 µM stood at 13.7%.
As to `CCN(C)C[C@H]1CC[C@@H](Cc2ccc3c(cnn3C)c2)O1`, the cytotoxicity at 10 µM is -0.957%.
For `COc1ccc(C(=O)N(c2ccc(OC)c(F)c2)C(C)C)cn1`, the cytotoxicity at 10 µM is -1.94%.
Turning to `Cc1cc(C)c(Cn2cncn2)cc1CN1CC[C@@H]2CC[C@H](C1)N2`, the cytotoxicity at 10 µM is -3.96%.
`Cc1nc(C)n(C2CCCN(C(=O)Cc3cn4ccccc4n3)C2)n1` (configuration not stated): the cytotoxicity at 10 µM was -18.3%.
For the molecule `Cc1cccc(CN2CCN(c3nc(CO)cs3)CC2)c1`, the cytotoxicity at 10 µM is -11.6%.
With `CCc1ccsc1C(=O)N1CCN(C(=O)c2ccc(C)o2)CC1`, the cytotoxicity at 10 µM was determined as 6.98%.
On to `Cn1nnnc1SCC1(O)CCCCC1`, for which the cytotoxicity at 10 µM stood at 1.06%.
`CC(C)N(C)Cc1ncn2c1CN(CC(=O)N(C)C)CCC2`: the cytotoxicity at 10 µM was 7.28%.
